{"source": "ChEMBL document CHEMBL4689842", "about": "“EUbOPEN Chemogenomics Library wave 1” (2021)", "tested_on": "HEK-293T", "test": "Multiplex assay against HEK293T;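 on Population Tubulin-Different-Phenotype (%): share of the cells with healthy nuclei that show this phenotype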", "assay_type": "toxicity, cell-based", "details": "human", "method_in_brief": "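Values for tubulin, mitochondrial-mass and membrane-permeability phenotypes are per cents of cells with healthy nuclei. These cells were identified by CellPathfinder machine-learning gating of live cells that had been stained at seeding with Hoechst33342, BioTracker Green Microtubule Cytoskeleton Dye, MitoTracker Red and Annexin V Alexa Fluor 680 and imaged on a CQ1 microscope at 37°C and 5% CO2 after compound addition. The gating first set Hoechst high-intensity objects apart from normal cells, then split normal cells into healthy, pyknosed or fragmented nuclei, and pyknosed cells into mitotic or apoptotic.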", "key": {"[1]": {"details": "12 h, 1 µM, compound concentration 1 uM, replicate 1"}, "[2]": {"details": "12 h, 1 µM, compound concentration 1 uM, replicate 2"}, "[3]": {"details": "12 h, 10 µM, compound concentration 10 uM, replicate 1"}, "[4]": {"details": "12 h, 10 µM, compound concentration 10 uM, replicate 2"}, "[5]": {"details": "24 h, 1 µM, compound concentration 1 uM, replicate 1"}, "[6]": {"details": "24 h, 1 µM, compound concentration 1 uM, replicate 2"}, "[7]": {"details": "24 h, 10 µM, compound concentration 10 uM, replicate 1"}, "[8]": {"details": "24 h, 10 µM, compound concentration 10 uM, replicate 2"}}}
{"smiles": "CCCS(=O)(=O)Nc1ccc(F)c(C(=O)c2c[nH]c3ncc(Cl)cc23)c1F", "note": "[PLX-4720]", "values": [{"measurement": "Population Apoptotic (%)", "setting": "[1]", "value": 13, "unit": "%"}, {"measurement": "Population Fragmented Nuclei (%)", "setting": "[1]", "value": 16, "unit": "%"}, {"measurement": "Population Healthy Nuclei (%)", "setting": "[1]", "value": 62, "unit": "%"}, {"measurement": "Population Hoechst High Intensity Objects (%)", "setting": "[1]", "value": 11, "unit": "%"}, {"measurement": "Population Membrane Permeable-Phenotype (%)", "setting": "[1]", "value": 6, "unit": "%"}, {"measurement": "Population Mitochondria Different-Phenotype (%)", "setting": "[1]", "value": 4, "unit": "%"}, {"measurement": "Population Mitotic Cells (%)", "setting": "[1]", "value": 86, "unit": "%"}, {"measurement": "Population Normal (%)", "setting": "[1]", "value": 88, "unit": "%"}, {"measurement": "Population Pyknosed Nuclei (%)", "setting": "[1]", "value": 20, "unit": "%"}, {"measurement": "Population Tubulin-Different-Phenotype (%)", "setting": "[1]", "value": 8, "unit": "%"}, {"measurement": "Total Cell Count", "setting": "[1]", "value": 675}, {"measurement": "Population Apoptotic (%)", "setting": "[2]", "value": 6, "unit": "%"}, {"measurement": "Population Fragmented Nuclei (%)", "setting": "[2]", "value": 7, "unit": "%"}, {"measurement": "Population Healthy Nuclei (%)", "setting": "[2]", "value": 87, "unit": "%"}, {"measurement": "Population Hoechst High Intensity Objects (%)", "setting": "[2]", "value": 2, "unit": "%"}, {"measurement": "Population Membrane Permeable-Phenotype (%)", "setting": "[2]", "value": 2, "unit": "%"}, {"measurement": "Population Mitochondria Different-Phenotype (%)", "setting": "[2]", "value": 10, "unit": "%"}, {"measurement": "Population Mitotic Cells (%)", "setting": "[2]", "value": 93, "unit": "%"}, {"measurement": "Population Normal (%)", "setting": "[2]", "value": 97, "unit": "%"}, {"measurement": "Population Pyknosed Nuclei (%)", "setting": "[2]", "value": 5, "unit": "%"}, {"measurement": "Population Tubulin-Different-Phenotype (%)", "setting": "[2]", "value": 14, "unit": "%"}, {"measurement": "Total Cell Count", "setting": "[2]", "value": 1750}, {"measurement": "Population Apoptotic (%)", "setting": "[3]", "value": 21, "unit": "%"}, {"measurement": "Population Fragmented Nuclei (%)", "setting": "[3]", "value": 13, "unit": "%"}, {"measurement": "Population Healthy Nuclei (%)", "setting": "[3]", "value": 73, "unit": "%"}, {"measurement": "Population Hoechst High Intensity Objects (%)", "setting": "[3]", "value": 13, "unit": "%"}, {"measurement": "Population Membrane Permeable-Phenotype (%)", "setting": "[3]", "value": 3, "unit": "%"}, {"measurement": "Population Mitochondria Different-Phenotype (%)", "setting": "[3]", "value": 2, "unit": "%"}, {"measurement": "Population Mitotic Cells (%)", "setting": "[3]", "value": 78, "unit": "%"}, {"measurement": "Population Normal (%)", "setting": "[3]", "value": 86, "unit": "%"}, {"measurement": "Population Pyknosed Nuclei (%)", "setting": "[3]", "value": 12, "unit": "%"}, {"measurement": "Population Tubulin-Different-Phenotype (%)", "setting": "[3]", "value": 1, "unit": "%"}, {"measurement": "Total Cell Count", "setting": "[3]", "value": 751}, {"measurement": "Population Apoptotic (%)", "setting": "[4]", "value": 11, "unit": "%"}, {"measurement": "Population Fragmented Nuclei (%)", "setting": "[4]", "value": 9, "unit": "%"}, {"measurement": "Population Healthy Nuclei (%)", "setting": "[4]", "value": 86, "unit": "%"}, {"measurement": "Population Hoechst High Intensity Objects (%)", "setting": "[4]", "value": 2, "unit": "%"}, {"measurement": "Population Membrane Permeable-Phenotype (%)", "setting": "[4]", "value": 0, "unit": "%"}, {"measurement": "Population Mitochondria Different-Phenotype (%)", "setting": "[4]", "value": 5, "unit": "%"}, {"measurement": "Population Mitotic Cells (%)", "setting": "[4]", "value": 88, "unit": "%"}, {"measurement": "Population Normal (%)", "setting": "[4]", "value": 97, "unit": "%"}, {"measurement": "Population Pyknosed Nuclei (%)", "setting": "[4]", "value": 4, "unit": "%"}, {"measurement": "Population Tubulin-Different-Phenotype (%)", "setting": "[4]", "value": 2, "unit": "%"}, {"measurement": "Total Cell Count", "setting": "[4]", "value": 1952}, {"measurement": "Population Apoptotic (%)", "setting": "[5]", "value": 28, "unit": "%"}, {"measurement": "Population Fragmented Nuclei (%)", "setting": "[5]", "value": 13, "unit": "%"}, {"measurement": "Population Healthy Nuclei (%)", "setting": "[5]", "value": 78, "unit": "%"}, {"measurement": "Population Hoechst High Intensity Objects (%)", "setting": "[5]", "value": 7, "unit": "%"}, {"measurement": "Population Membrane Permeable-Phenotype (%)", "setting": "[5]", "value": 7, "unit": "%"}, {"measurement": "Population Mitotic Cells (%)", "setting": "[5]", "value": 71, "unit": "%"}, {"measurement": "Population Normal (%)", "setting": "[5]", "value": 92, "unit": "%"}, {"measurement": "Population Pyknosed Nuclei (%)", "setting": "[5]", "value": 7, "unit": "%"}, {"measurement": "Population Tubulin-Different-Phenotype (%)", "setting": "[5]", "value": 9, "unit": "%"}, {"measurement": "Total Cell Count", "setting": "[5]", "value": 803}, {"measurement": "Population Apoptotic (%)", "setting": "[6]", "value": 3, "unit": "%"}, {"measurement": "Population Fragmented Nuclei (%)", "setting": "[6]", "value": 20, "unit": "%"}, {"measurement": "Population Healthy Nuclei (%)", "setting": "[6]", "value": 77, "unit": "%"}, {"measurement": "Population Hoechst High Intensity Objects (%)", "setting": "[6]", "value": 5, "unit": "%"}, {"measurement": "Population Membrane Permeable-Phenotype (%)", "setting": "[6]", "value": 8, "unit": "%"}, {"measurement": "Population Mitochondria Different-Phenotype (%)", "setting": "[6]", "value": 3, "unit": "%"}, {"measurement": "Population Mitotic Cells (%)", "setting": "[6]", "value": 96, "unit": "%"}, {"measurement": "Population Normal (%)", "setting": "[6]", "value": 94, "unit": "%"}, {"measurement": "Population Pyknosed Nuclei (%)", "setting": "[6]", "value": 2, "unit": "%"}, {"measurement": "Population Tubulin-Different-Phenotype (%)", "setting": "[6]", "value": 24, "unit": "%"}, {"measurement": "Total Cell Count", "setting": "[6]", "value": 2555}, {"measurement": "Population Apoptotic (%)", "setting": "[7]", "value": 15, "unit": "%"}, {"measurement": "Population Fragmented Nuclei (%)", "setting": "[7]", "value": 14, "unit": "%"}, {"measurement": "Population Healthy Nuclei (%)", "setting": "[7]", "value": 78, "unit": "%"}, {"measurement": "Population Hoechst High Intensity Objects (%)", "setting": "[7]", "value": 6, "unit": "%"}, {"measurement": "Population Membrane Permeable-Phenotype (%)", "setting": "[7]", "value": 5, "unit": "%"}, {"measurement": "Population Mitochondria Different-Phenotype (%)", "setting": "[7]", "value": 2, "unit": "%"}, {"measurement": "Population Mitotic Cells (%)", "setting": "[7]", "value": 84, "unit": "%"}, {"measurement": "Population Normal (%)", "setting": "[7]", "value": 93, "unit": "%"}, {"measurement": "Population Pyknosed Nuclei (%)", "setting": "[7]", "value": 6, "unit": "%"}, {"measurement": "Population Tubulin-Different-Phenotype (%)", "setting": "[7]", "value": 3, "unit": "%"}, {"measurement": "Total Cell Count", "setting": "[7]", "value": 975}, {"measurement": "Population Apoptotic (%)", "setting": "[8]", "value": 3, "unit": "%"}, {"measurement": "Population Fragmented Nuclei (%)", "setting": "[8]", "value": 29, "unit": "%"}, {"measurement": "Population Healthy Nuclei (%)", "setting": "[8]", "value": 68, "unit": "%"}, {"measurement": "Population Hoechst High Intensity Objects (%)", "setting": "[8]", "value": 3, "unit": "%"}, {"measurement": "Population Membrane Permeable-Phenotype (%)", "setting": "[8]", "value": 3, "unit": "%"}, {"measurement": "Population Mitochondria Different-Phenotype (%)", "setting": "[8]", "value": 1, "unit": "%"}, {"measurement": "Population Mitotic Cells (%)", "setting": "[8]", "value": 96, "unit": "%"}, {"measurement": "Population Normal (%)", "setting": "[8]", "value": 96, "unit": "%"}, {"measurement": "Population Pyknosed Nuclei (%)", "setting": "[8]", "value": 1, "unit": "%"}, {"measurement": "Population Tubulin-Different-Phenotype (%)", "setting": "[8]", "value": 4, "unit": "%"}, {"measurement": "Total Cell Count", "setting": "[8]", "value": 3379}]}
